These results are taken from PubChem BioAssay.

Experiment [1] can be described thus: inhibitors of TNFa-induced NFkB p65 translocation, primary screen, imaging, HUVEC, MLSMR starter and 10KST1 sets (AID 438;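 active = inhibition above 20% together with a positive visual image hit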;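 note: compound added about 3h40 before a 20 min TNFalpha stimulation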;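 for inhibition: signal is the nuclear over cytoplasmic p65 intensity ratio per well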). Conditions: HUVEC TNFa-induced p65 nuclear translocation; cell count: measured here: nuclei count (cytotoxicity indicator), at 2.08 µM; inhibition: at 2 µM, stronger effect = higher value, 0% TNFa-plus-vehicle, 100% no-TNFa wells.
A short description of experiment [2]: inhibitors of E-selectin induction by TNFa, primary screen, imaging, HUVEC, immunofluorescence, MLSMR starter and 10KST1 sets (AID 487;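 active = visually confirmed hit in the image check and inhibition above 20%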;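 for inhibition: signal is fraction of cell area covered by stained E-selectin grains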;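 for nuclei count: 100% = median nuclei count of all wells on the same plate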). Conditions: HUVEC TNFalpha-induced E-selectin immunofluorescence imaging, at 2 µM; inhibition: stronger effect = higher value; nuclei count: measured here: cell number, toxicity.
A short description of experiment [3]: DUSP6 inhibitors restoring Erk phosphorylation by chemical complementation, primary imaging in DUSP6-transfected HeLa (AID 609;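 active = compounds giving at least 50% inhibition in the cell-based MKP-3 phosphatase rescue imaging test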;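 for inhibition: phospho-Erk level distribution per well compared with pooled transfected vehicle control wells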). Conditions: HeLa MKP-3 transfected, phospho-Erk imaging KS statistic, at 10 µM, cells stimulated with TPA for 15 min.
Experiment [4] has as its target Dual specificity protein phosphatase 6 (Homo sapiens) (UniProt Q16828). The experiment is described as above. Conditions: HeLa MKP-3 transfected, phospho-Erk imaging KS statistic; at 10 µM; stronger effect = higher value; cells stimulated with TPA for 15 min.
The target of experiment [5] is Voltage-gated potassium channel subunit beta-2 (Rattus norvegicus) (UniProt P62483). Kind of experiment: KvBeta enzyme negative modulators, primary screen, biochemical, NADPH fluorescence (AID 622;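 active = fluorescence slope higher than the sample average by over 3 SD, cut at about -0.22 in these data, passing the limit was not always enough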;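 note: slope of raw intensity against log time taken from 70 to 1610 s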). Conditions: recombinant KvBeta, 4-cyanobenzaldehyde reduction, at 10 µM, stronger effect = higher value.
Chain of Voltage-gated potassium channel subunit beta-2 (Rattus norvegicus) (P62483 whole entry, looked up): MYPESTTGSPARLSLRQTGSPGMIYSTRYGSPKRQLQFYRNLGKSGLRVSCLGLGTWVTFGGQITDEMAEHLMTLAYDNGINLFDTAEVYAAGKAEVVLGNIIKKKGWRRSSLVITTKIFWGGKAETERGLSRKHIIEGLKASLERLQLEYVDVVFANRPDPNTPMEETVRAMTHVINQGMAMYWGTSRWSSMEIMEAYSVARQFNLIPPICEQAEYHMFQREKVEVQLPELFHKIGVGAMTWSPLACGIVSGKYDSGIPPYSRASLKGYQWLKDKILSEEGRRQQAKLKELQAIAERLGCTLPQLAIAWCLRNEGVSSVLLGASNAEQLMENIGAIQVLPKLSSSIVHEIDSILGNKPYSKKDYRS
The target is the same in experiment [6]. Kind of experiment: KvBeta positive modulators, primary screen, biochemical, NADPH fluorescence (AID 623).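 Note: fluorescence intensity change per second fitted from 20 to 320 s.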 Conditions: Recombinant KvBeta, NADPH fluorescence decrease slope, 10 min; at 10 µM; stronger effect = lower value.
The target of experiment [7] is Alpha-2C adrenergic receptor (Homo sapiens) (UniProt P18825). Kind of experiment: modulators of alpha2C/GIRK thallium flux, primary screen, cell-based, HEK293 alpha2C/GIRK1/2 (AID 624;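 active = fluorescence slope after compound addition differing from the mean of all screened samples at 99.7% confidence, in either direction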;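 note: slope of fluorescence ratio to pre-addition baseline per second over 15 to 24 s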). Conditions: thallium flux BTC fluorescence, at 10 µM, actives lie on both sides.
Chain of Alpha-2C adrenergic receptor (Homo sapiens) (P18825 whole entry, looked up): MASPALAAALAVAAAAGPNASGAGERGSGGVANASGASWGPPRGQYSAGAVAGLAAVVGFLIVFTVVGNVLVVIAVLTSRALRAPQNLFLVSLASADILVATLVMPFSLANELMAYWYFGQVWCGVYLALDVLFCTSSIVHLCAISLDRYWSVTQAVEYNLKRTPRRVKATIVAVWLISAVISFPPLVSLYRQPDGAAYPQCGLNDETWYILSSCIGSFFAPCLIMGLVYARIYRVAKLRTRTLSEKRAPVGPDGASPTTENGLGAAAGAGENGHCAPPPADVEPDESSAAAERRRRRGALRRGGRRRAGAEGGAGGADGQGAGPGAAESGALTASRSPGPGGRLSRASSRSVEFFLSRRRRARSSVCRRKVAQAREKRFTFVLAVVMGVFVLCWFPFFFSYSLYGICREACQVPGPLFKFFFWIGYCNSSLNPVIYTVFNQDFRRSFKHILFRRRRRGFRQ
Experiment [8] can be described thus: inhibitors of larval lipid processing in zebrafish, primary screen, whole organism, PED6 fluorescence, gall bladder and intestine (AID 686;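 active = a full or partial loss of lipid-probe fluorescence in the fish gall bladder, intestine or both, judged by eye; inactive = no fluorescence loss, or compound toxic to the fish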;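 note: signal comes from phospholipase A2 cleavage of quenched PED6 carried via bile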). Conditions: Zebrafish larvae PED6 lipid processing, fluorescence scoring; screened at 20 µM (by protocol). Summed up: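 Doses: 20 µM single dose. Test system: live zebrafish larvae aged 5-7 days, whole organism. Quantity: five larvae per well. Measured by: By-eye fluorescence microscopy. Reagent: ingested quenched lipid PED6 at 100 nM. Read-out: visual per-well fluorescence inhibition score. Times: overnight exposure of larvae to compound plus PED6.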

Experiment [9] in a line: inhibitors of Chlamydomonas gravitaxis, primary screen, whole organism, Chlamydomonas reinhardtii, WT vs cilia-less mutant, absorbance, 96-well (AID 463189;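 active = inhibition at or above 50% relative to wild type and mutant plate controls; inactive = inhibition below 50%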;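 note: 0% = wild type cc124 cells in DMSO and 100% = ciliumless bld1 mutant cells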). Conditions: OD600 absorbance, 2 days, at 10 µM, stronger effect = higher value.
The mark [10] stands for this setting: measured here: cell density z-score.
Setting [11] is: measured here: nuclear c-Myc green intensity z-score.
Setting [12] is: measured here: nuclear pErk red intensity z-score, stronger effect = higher value.

Active and inactive are the calls of the source.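 Rule for the calls, unless noted: active = NADPH fluorescence slope more negative than the mean of all samples by about 3 SD, 99.7% confidence; inactive = the rest.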

Chain of Dual specificity protein phosphatase 6 (Homo sapiens) (Q16828 whole entry, looked up): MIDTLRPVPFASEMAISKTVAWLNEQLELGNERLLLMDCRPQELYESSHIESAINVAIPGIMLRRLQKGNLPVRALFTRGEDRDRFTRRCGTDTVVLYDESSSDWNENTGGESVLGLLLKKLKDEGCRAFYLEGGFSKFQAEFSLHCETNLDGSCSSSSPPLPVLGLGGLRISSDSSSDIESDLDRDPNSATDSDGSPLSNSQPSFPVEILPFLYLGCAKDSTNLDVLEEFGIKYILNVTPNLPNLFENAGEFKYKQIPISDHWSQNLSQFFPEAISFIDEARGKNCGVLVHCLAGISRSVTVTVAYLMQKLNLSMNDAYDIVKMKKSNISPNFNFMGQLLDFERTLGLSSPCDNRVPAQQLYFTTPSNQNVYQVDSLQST

Usually inhibition stands for the drop in the measured response relative to a control, in per cent. For the compound `CC1(C)Cc2c(sc3nc4n(c(=N)c23)CCC4)CO1`, the cell count in experiment [1] came out at 678. The inhibition in [1] is -24.9% (inactive); in experiment [2], -38.1% (inactive); in experiment [4] it was -13.9% (inactive); in experiment [9], -6.56% (inactive). In addition, the nuclei count in experiment [2] stood at 164%. The z-score is -0.552 in [3] (setting [10]), 1.24 in experiment [3] (setting [11]) and 2.19 in [3] (setting [12]). The fluorescence slope in experiment [5] was -0.416 (inactive). Further, the NADPH fluorescence slope in [6] is -4.6e-05 (inactive). Besides, in experiment [7], the slope is 0.00517 (inactive). In addition, in experiment [8], the compound was classed as inactive.

As for `CCN(CC)CCCn1c(C)cc2c(c1=O)C(c1ccccc1)C(C#N)=C(N)O2` (centres undefined), the cell count in experiment [1] stood at 417. The inhibition in experiment [1] was 11.8% (inactive); in experiment [2], -54.2% (inactive); in experiment [4], 0.671% (inactive); in [9], -1.93% (inactive). For the same compound, in [2], the nuclei count is 140%. Besides, the z-score in [3] (setting [10]) is -0.637; in experiment [3] (setting [11]) it was 0.212; in experiment [3] (setting [12]), 1.28. Further, the fluorescence slope in experiment [5] is -0.395 (inactive). Besides, in experiment [6], the NADPH fluorescence slope is -3.1e-05 (inactive). In experiment [7], the slope was 0.0067 (inactive). Moreover, the compound was called inactive in experiment [8].

Regarding `N/C(CCCN1CCCCC1)=N/O`, the cell count in [1] turned out to be 498. Also, the inhibition was -6% (inactive) in experiment [1], 28.3% (inactive) in experiment [2], 17.3% (inactive) in [4] and 12.2% (inactive) in [9]. The compound also returned a nuclei count in experiment [2] of 108%. Further, the z-score in [3] (setting [10]) is 1.83; in [3] (setting [11]), -0.291; in [3] (setting [12]), 0.182. In addition, in experiment [5], the fluorescence slope was -0.509 (inactive). Also, the NADPH fluorescence slope in experiment [6] was -8e-06 (inactive). In addition, the slope in [7] is 0.00607 (inactive). For the same compound, the compound was called inactive in [8].

Take `CN(C)CCNc1nc(-c2ccco2)c2c(c1C#N)CC(C)(C)OC2`: in experiment [1], the cell count amounted to 621. The inhibition was -14.2% (inactive) in experiment [1], -15.8% (inactive) in experiment [2], 1.48% (inactive) in experiment [4] and 17.6% (inactive) in [9]. Further, the nuclei count in [2] is 164%. Also, the z-score in [3] (setting [10]) was -0.37; in [3] (setting [11]), -0.517; in experiment [3] (setting [12]), 0.864. Also, the fluorescence slope in experiment [5] is -0.34 (inactive). Also, the NADPH fluorescence slope in experiment [6] is -5.5e-05 (inactive). The slope in experiment [7] is 0.00509 (inactive). In experiment [8], the outcome was inactive.

With `CN1C(=O)NC(NC(=O)c2ccco2)(C(F)(F)F)C1=O` (centres undefined), in experiment [1], the cell count worked out at 489. Moreover, the inhibition is -3.4% (inactive) in experiment [1], -78% (inactive) in experiment [2], 3.5% (inactive) in experiment [4] and -10.1% (inactive) in [9]. Besides, in experiment [2], the nuclei count came to 116%. The z-score is -0.0785 in experiment [3] (setting [10]), -0.489 in experiment [3] (setting [11]) and 0.527 in [3] (setting [12]). Also, the fluorescence slope in experiment [5] is -0.504 (inactive). The NADPH fluorescence slope in [6] was -6e-05 (inactive). Moreover, the slope in experiment [7] is 0.00753 (inactive). Moreover, the compound was called inactive in [8].

As for `CC1(C)Cc2c(sc3c4nnnn4c4nnnn4c23)CO1`, the cell count in [1] worked out at 634. Moreover, the inhibition is -12.5% (inactive) in experiment [1], -30.9% (inactive) in experiment [2], 20.8% (inactive) in experiment [4] and 27.1% (inactive) in experiment [9]. For the same compound, the nuclei count in experiment [2] came to 164%. Also, the z-score is 0.452 in experiment [3] (setting [10]), 0.0526 in experiment [3] (setting [11]) and 0.417 in experiment [3] (setting [12]). Also, the fluorescence slope in experiment [5] was -0.493 (inactive). The NADPH fluorescence slope in experiment [6] was -9.6e-05 (inactive). The slope in [7] was 0.0051 (inactive). Besides, the compound was called inactive in [8].

`Cc1nnc(C)n1/N=C/c1cc(Br)cc(Br)c1O`: the cell count in experiment [1] was 354. Besides, the inhibition was 3.7% (inactive) in experiment [1], -46.9% (inactive) in [2], 1.6e-07% (inactive) in experiment [4] and 4.5% (inactive) in experiment [9]. The nuclei count in experiment [2] is 156%. The figures for the z-score in [3] (setting [10]), in [3] (setting [11]) and in [3] (setting [12]) were 0.57, 0.148 and -0.137, respectively. The fluorescence slope in [5] is -0.368 (inactive). Besides, the NADPH fluorescence slope in experiment [6] was -0.000109 (inactive). Further, the slope in experiment [7] is 0.00748 (inactive). Moreover, the compound was classed as inactive in [8].

`CC(C)CC(=O)Nc1ccccc1N1CCCC1`: in experiment [1], the cell count was 269. Further, the inhibition was 3.1% (inactive) in [1], -24.3% (inactive) in experiment [2], 9.39% (inactive) in experiment [4] and -8.2% (inactive) in [9]. In experiment [2], this compound gave a nuclei count of 101%. The values for the z-score in experiment [3] (setting [10]), in experiment [3] (setting [11]) and in experiment [3] (setting [12]) were -0.814, 0.661 and -0.804, respectively. For the same compound, the fluorescence slope in [5] was -0.396 (inactive). Besides, in experiment [6], the NADPH fluorescence slope was -1.2e-05 (inactive). Besides, the slope in [7] is 0.0054 (inactive). Also, the call in [8] was inactive.

Take `c1ccc(-c2nnc3n2N=C(c2ccc4c(c2)OCO4)CS3)nc1`: the cell count in experiment [1] came out at 626. The inhibition in experiment [1] was -5% (inactive); in experiment [2], -177% (inactive); in experiment [4] it was -11.5% (inactive); in [9] it was -7.21% (inactive). This compound also showed a nuclei count in experiment [2] of 144%. The figures for the z-score in experiment [3] (setting [10]), in experiment [3] (setting [11]) and in [3] (setting [12]) were 0.439, 0.912 and 0.545, respectively. Further, in experiment [5], the fluorescence slope is -0.406 (inactive). Further, in experiment [6], the NADPH fluorescence slope was -0.000131 (inactive). The slope in experiment [7] is 0.00609 (inactive). In experiment [8], the outcome was inactive.

As to `CC1(C)Cc2nc(NCCCO)c(C#N)cc2CO1`, the cell count in experiment [1] was 503. The inhibition is -6% (inactive) in experiment [1], 29.1% (inactive) in [2], -11.9% (inactive) in experiment [4] and 5% (inactive) in [9]. In addition, the nuclei count in [2] was found to be 94.8%. The figures for the z-score in experiment [3] (setting [10]), in experiment [3] (setting [11]) and in experiment [3] (setting [12]) were -0.759, 0.0263 and -0.295, respectively. Moreover, the fluorescence slope in experiment [5] is -0.421 (inactive). In addition, the NADPH fluorescence slope in [6] was -0.000243 (inactive). For the same compound, the slope in experiment [7] is 0.00519 (inactive). The compound was classed as inactive in [8].

`CN(C)c1nc2n(c(=O)n1)C(C#N)CS2` (centres undefined): the cell count in experiment [1] was found to be 364. Also, the inhibition in experiment [1] was -3.1% (inactive); in [2], -192% (inactive); in experiment [4] it was 13.2% (inactive); in experiment [9] it was -3.08% (inactive). Besides, the nuclei count in experiment [2] came out at 105%. The z-score is 0.947 in [3] (setting [10]), -1.21 in experiment [3] (setting [11]) and -1.65 in [3] (setting [12]). Further, the fluorescence slope in [5] was -0.438 (inactive). Besides, the NADPH fluorescence slope in experiment [6] was -5.8e-06 (inactive). Also, the slope in [7] is 0.00693 (inactive). Moreover, the call in experiment [8] was inactive.

Consider `O=C(NCc1ccccc1)c1ccc(=O)[nH]n1`, for which the cell count in experiment [1] was 328. Besides, the inhibition in [1] was -0.3% (inactive); in experiment [2] it was -132% (inactive); in experiment [4], 11.3% (inactive); in [9], -6.14% (inactive). Also, the nuclei count in [2] was determined as 98.8%. Moreover, the z-score in experiment [3] (setting [10]) is -0.814; in [3] (setting [11]) it was 0.951; in experiment [3] (setting [12]), -1.98. In addition, the fluorescence slope in [5] is -0.456 (inactive). Moreover, the NADPH fluorescence slope in experiment [6] was -0.00047 (inactive). Also, the slope in experiment [7] was 0.00499 (inactive). In addition, in experiment [8], the outcome was “inactive; toxic”.

For `CCCOc1ccc(/C(O)=C2/C(=O)C(=O)N(CCN(C)C)C2c2ccncc2)cc1` (centres undefined), in [1], the cell count is 434. Moreover, the inhibition in experiment [1] was -4.1% (inactive); in experiment [2] it was -139% (inactive); in [4] it was -4.7% (inactive); in [9], 8.14% (inactive). This compound also registered a nuclei count in [2] of 154%. Further, the z-score is 1.88 in [3] (setting [10]), 0.199 in experiment [3] (setting [11]) and -1.31 in experiment [3] (setting [12]). Besides, the fluorescence slope in experiment [5] is -0.418 (inactive). For the same compound, in experiment [6], the NADPH fluorescence slope was -6.3e-05 (inactive). In addition, the slope in [7] was 0.00564 (inactive). The result in experiment [8] was inactive.
